Source: ChEMBL document CHEMBL3244145, “Synthesis and quantitative structure--activity relationships of some antibacterial 3-formylrifamycin SV N-(4-substituted phenyl)piperazinoacethydrazones” (J Med Chem, 1978)
Values after ≈ are worked out from the molar mass of the structure shown. Active and inactive are the calls of the source. The rule behind the calls is not given here.

Columns and labels:
Vaccinia virus = assay: Antiviral activity against Vaccinia virus infected in L929 cells assessed as reduction in plaque formation after 3 to 4 days by crystal violet staining method; assay type: functional, organism-based; settings: Orthopoxvirus vaccinia
[1] = system: Mycobacterium tuberculosis; assay: Antimicrobial activity against Mycobacterium tuberculosis H37Rv by agar dilution method; assay type: functional; settings: for MIC: Mycobacterium tuberculosis, H37Rv
Procedure, shortened: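 Agar dilution: the hydrazone is dissolved in warm Middlebrook agar and serially diluted into two quadrants of a quartered dish, with two drug-free quadrants. After cooling, 0.1 mL of M. tuberculosis suspension (McFarland no. 1, set spectrophotometrically) is inoculated. Plates are incubated 14 days at 37 °C under 5% CO2 and scored for colonies. Run in duplicate.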

Bacillus subtilis = assay: Antimicrobial activity against Bacillus subtilis 104 by serial dilution method; assay type: functional; settings: for MIC: Bacillus subtilis, 104
Staphylococcus aureus = assay: Antimicrobial activity against Staphylococcus aureus 11 by serial dilution method; assay type: functional; settings: for MIC: Staphylococcus aureus, 11
L929 = assay: Cytotoxicity against mouse L929 cells by microscopic analysis; assay type: cell-based
Mycolicibacterium phlei = assay: Antimicrobial activity against Mycobacterium phlei 111 by serial dilution method; assay type: functional; settings: for MIC: Mycolicibacterium phlei, 111
Clostridium perfringens = assay: Antimicrobial activity against Clostridium perfringens 2 by serial dilution method; assay type: functional; settings: for MIC: Clostridium perfringens, 2
Procedure, shortened: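 Broth MICs were determined by serial dilution of the hydrazones, run in triplicate. Where results differed, the standard deviation of the three determinations is reported.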

| Structure (SMILES) | Activity (Vaccinia virus) | log(1/C) [1] | MIC [1] [µg/mL] | log(1/C) (Bacillus subtilis) | MIC (Bacillus subtilis) [µg/mL] | log(1/C) (Staphylococcus aureus) | MIC (Staphylococcus aureus) [µg/mL] | Activity (L929) | log(1/C) (Mycolicibacterium phlei) | MIC (Mycolicibacterium phlei) [µg/mL] | log(1/C) (Clostridium perfringens) | MIC (Clostridium perfringens) [µg/mL] |
| --- | --- | --- | --- | --- | --- | --- | --- | --- | --- | --- | --- | --- |
| CO[C@H]1/C=C/O[C@@]2(C)Oc3c(C)c(O)c4c(O)c(c(/C=N/NC(=O)CN5CCN(c6ccc(NC(C)=O)cc6)CC5)c(O)c4c3C2=O)NC(=O)/C(C)=C\C=C\[C@H](C)[C@H](O)[C@@H](C)[C@@H](O)[C@@H](C)[C@H](OC(C)=O)[C@@H]1C | inactive | 4.74 | 18 (≈ 18 µM) | 4.92 | 12 (≈ 12 µM) | 7.22 | 0.06 (≈ 0.0601 µM) | Toxic | 4.59 | 31 (≈ 31 µM) | 8 | 0.01 (≈ 0.01 µM) |
| CO[C@H]1/C=C/O[C@@]2(C)Oc3c(C)c(O)c4c(O)c(c(/C=N/NC(=O)CN5CCN(c6ccc(C(C)(C)C)cc6)CC5)c(O)c4c3C2=O)NC(=O)/C(C)=C\C=C\[C@H](C)[C@H](O)[C@@H](C)[C@@H](O)[C@@H](C)[C@H](OC(C)=O)[C@@H]1C | inactive | 5.12 | 7.5 (≈ 7.51 µM) | 5.32 | 4.8 (≈ 4.81 µM) | 7.49 | 0.033 (≈ 0.0331 µM) | Toxic | 5.44 | 3.63 (≈ 3.64 µM) | 8.7 | 0.002 (≈ 0.002 µM) |
| CO[C@H]1/C=C/O[C@@]2(C)Oc3c(C)c(O)c4c(O)c(c(/C=N/NC(=O)CN5CCN(c6ccc(Cl)cc6)CC5)c(O)c4c3C2=O)NC(=O)/C(C)=C\C=C\[C@H](C)[C@H](O)[C@@H](C)[C@@H](O)[C@@H](C)[C@H](OC(C)=O)[C@@H]1C | inactive | 4.91 | 12 (≈ 12.3 µM) | 5.31 | 4.8 (≈ 4.92 µM) | 7.43 | 0.036 (≈ 0.0369 µM) | Toxic | 5.19 | 6.38 (≈ 6.53 µM) | 8.21 | 0.006 (≈ 0.00614 µM) |
| CO[C@H]1/C=C/O[C@@]2(C)Oc3c(C)c(O)c4c(O)c(c(/C=N/NC(=O)CN5CCN(c6ccc(F)cc6)CC5)c(O)c4c3C2=O)NC(=O)/C(C)=C\C=C\[C@H](C)[C@H](O)[C@@H](C)[C@@H](O)[C@@H](C)[C@H](OC(C)=O)[C@@H]1C | inactive | 4.81 | 15 (≈ 15.6 µM) | 5.3 | 4.8 (≈ 5 µM) | 7.06 | 0.084 (≈ 0.0875 µM) | Toxic | 5.22 | 5.75 (≈ 5.99 µM) | 8.51 | 0.005 (≈ 0.00521 µM) |
| CCc1ccc(N2CCN(CC(=O)N/N=C/c3c4c(O)c5c(O)c(C)c6c(c5c3O)C(=O)[C@@](C)(O/C=C/[C@H](OC)[C@@H](C)[C@@H](OC(C)=O)[C@H](C)[C@H](O)[C@H](C)[C@@H](O)[C@@H](C)/C=C/C=C(/C)C(=O)N4)O6)CC2)cc1 | inactive | 4.72 | 18.6 (≈ 19.2 µM) | 5.25 | 5.5 (≈ 5.67 µM) | 7.57 | 0.026 (≈ 0.0268 µM) | Toxic | 5.16 | 6.75 (≈ 6.96 µM) | 8.51 | 0.003 (≈ 0.00309 µM) |
| CO[C@H]1/C=C/O[C@@]2(C)Oc3c(C)c(O)c4c(O)c(c(/C=N/NC(=O)CN5CCN(c6ccc(Oc7ccccc7)cc6)CC5)c(O)c4c3C2=O)NC(=O)/C(C)=C\C=C\[C@H](C)[C@H](O)[C@@H](C)[C@@H](O)[C@@H](C)[C@H](OC(C)=O)[C@@H]1C | inactive | 4.84 | 15 (≈ 14.5 µM) | 5.32 | 5 (≈ 4.83 µM) | 7.74 | 0.019 (≈ 0.0184 µM) | Toxic | 5.24 | 6 (≈ 5.8 µM) | 8.11 | 0.008 (≈ 0.00774 µM) |
| CO[C@H]1/C=C/O[C@@]2(C)Oc3c(C)c(O)c4c(O)c(c(/C=N/N5CCN(C)CC5)c(O)c4c3C2=O)NC(=O)/C(C)=C\C=C\[C@H](C)[C@H](O)[C@@H](C)[C@@H](O)[C@@H](C)[C@H](OC(C)=O)[C@@H]1C [RIFAMPIN] | – | 5.91 | 1 (≈ 1.22 µM) | 6.59 | 0.21 (≈ 0.255 µM) | > 8.07 | < 0.007 | – | 6.48 | 0.27 (≈ 0.328 µM) | 8.44 | 0.003 (≈ 0.00365 µM) |
| COc1ccc(N2CCN(CC(=O)N/N=C/c3c4c(O)c5c(O)c(C)c6c(c5c3O)C(=O)[C@@](C)(O/C=C/[C@H](OC)[C@@H](C)[C@@H](OC(C)=O)[C@H](C)[C@H](O)[C@H](C)[C@@H](O)[C@@H](C)/C=C/C=C(/C)C(=O)N4)O6)CC2)cc1 | inactive | 4.81 | 15 (≈ 15.4 µM) | 4.93 | 11.3 (≈ 11.6 µM) | 7.26 | 0.054 (≈ 0.0555 µM) | Toxic | 5.27 | 5.25 (≈ 5.4 µM) | 8.14 | 0.007 (≈ 0.0072 µM) |
| CO[C@H]1/C=C/O[C@@]2(C)Oc3c(C)c(O)c4c(O)c(c(/C=N/NC(=O)CN5CCN(c6ccc(C#N)cc6)CC5)c(O)c4c3C2=O)NC(=O)/C(C)=C\C=C\[C@H](C)[C@H](O)[C@@H](C)[C@@H](O)[C@@H](C)[C@H](OC(C)=O)[C@@H]1C | inactive | 4.72 | 18.6 (≈ 19.2 µM) | 4.77 | 16.3 (≈ 16.9 µM) | 7.07 | 0.082 (≈ 0.0848 µM) | Toxic | 4.65 | 21.5 (≈ 22.2 µM) | 8.14 | 0.007 (≈ 0.00724 µM) |
| CO[C@H]1/C=C/O[C@@]2(C)Oc3c(C)c(O)c4c(O)c(c(/C=N/NC(=O)CN5CCN(c6ccc(C)cc6)CC5)c(O)c4c3C2=O)NC(=O)/C(C)=C\C=C\[C@H](C)[C@H](O)[C@@H](C)[C@@H](O)[C@@H](C)[C@H](OC(C)=O)[C@@H]1C | inactive | 4.96 | 10.5 (≈ 11 µM) | 5.27 | 5.1 (≈ 5.33 µM) | 7.4 | 0.038 (≈ 0.0397 µM) | Toxic | 5.14 | 7 (≈ 7.32 µM) | 8.14 | 0.007 (≈ 0.00732 µM) |
| CO[C@H]1/C=C/O[C@@]2(C)Oc3c(C)c(O)c4c(O)c(c(/C=N/NC(=O)CN5CCN(c6ccc(C(C)C)cc6)CC5)c(O)c4c3C2=O)NC(=O)/C(C)=C\C=C\[C@H](C)[C@H](O)[C@@H](C)[C@@H](O)[C@@H](C)[C@H](OC(C)=O)[C@@H]1C | inactive | 5.04 | 9 (≈ 9.14 µM) | 5.3 | 4.9 (≈ 4.98 µM) | 7.56 | 0.027 (≈ 0.0274 µM) | Toxic | 5.48 | 3.25 (≈ 3.3 µM) | 8.52 | 0.003 (≈ 0.00305 µM) |
| CO[C@H]1/C=C/O[C@@]2(C)Oc3c(C)c(O)c4c(O)c(c(/C=N/NC(=O)CN5CCN(c6ccc(Br)cc6)CC5)c(O)c4c3C2=O)NC(=O)/C(C)=C\C=C\[C@H](C)[C@H](O)[C@@H](C)[C@@H](O)[C@@H](C)[C@H](OC(C)=O)[C@@H]1C | inactive | 5.08 | 8.4 (≈ 8.23 µM) | 5.31 | 5 (≈ 4.9 µM) | 7.46 | 0.035 (≈ 0.0343 µM) | Toxic | 5.22 | 6.13 (≈ 6 µM) | 8.23 | 0.006 (≈ 0.00588 µM) |
| CO[C@H]1/C=C/O[C@@]2(C)Oc3c(C)c(O)c4c(O)c(c(/C=N/NC(=O)CN5CCN(c6ccccc6)CC5)c(O)c4c3C2=O)NC(=O)/C(C)=C\C=C\[C@H](C)[C@H](O)[C@@H](C)[C@@H](O)[C@@H](C)[C@H](OC(C)=O)[C@@H]1C | inactive | 5.03 | 8.7 (≈ 9.23 µM) | 5.24 | 5.4 (≈ 5.73 µM) | 7.22 | 0.057 (≈ 0.0605 µM) | Toxic | 5.12 | 7.13 (≈ 7.57 µM) | 8.13 | 0.007 (≈ 0.00743 µM) |
| CO[C@H]1/C=C/O[C@@]2(C)Oc3c(C)c(O)c4c(O)c(c(/C=N/NC(=O)CN5CCN(c6ccc(C(F)(F)F)cc6)CC5)c(O)c4c3C2=O)NC(=O)/C(C)=C\C=C\[C@H](C)[C@H](O)[C@@H](C)[C@@H](O)[C@@H](C)[C@H](OC(C)=O)[C@@H]1C | inactive | 4.75 | 18 (≈ 17.8 µM) | 5.01 | 9.8 (≈ 9.7 µM) | 7.62 | 0.024 (≈ 0.0238 µM) | Toxic | 5.14 | 7.38 (≈ 7.31 µM) | 8.7 | 0.002 (≈ 0.00198 µM) |
| CO[C@H]1/C=C/O[C@@]2(C)Oc3c(C)c(O)c4c(O)c(c(/C=N/NC(=O)CN5CCN(c6ccc([N+](=O)[O-])cc6)CC5)c(O)c4c3C2=O)NC(=O)/C(C)=C\C=C\[C@H](C)[C@H](O)[C@@H](C)[C@@H](O)[C@@H](C)[C@H](OC(C)=O)[C@@H]1C | inactive | 4.74 | 18 (≈ 18.2 µM) | 4.9 | 12.3 (≈ 12.5 µM) | 7.6 | 0.025 (≈ 0.0253 µM) | Toxic | 4.93 | 11.5 (≈ 11.7 µM) | 8.3 | 0.005 (≈ 0.00507 µM) |
